Here are results for 8 compounds from ChEMBL document CHEMBL5230177, “Inactivation of myostatin by photooxygenation using functionalized d-peptides” (RSC Med Chem, 2023).

Active and inactive are the calls of the source. The calls are words filed in the database; no cut-off is given here.

The test system of series [1] is chymotrypsin (Bos taurus). Briefly: Stability of the compound assessed as chymotrypsin (bovine pancreas)-mediated drug degradation by measuring cleavage at Leu21-Arg22 residue at 100 uM measured for 3 hrs by MALDI-TOF-MS analysis.
The next series relates to trypsin (Sus scrofa). Briefly: Stability of the compound assessed as trypsin (porcine pancreas)-mediated drug degradation at 100 uM measured after 3 hrs by MALDI-TOF-MS analysis.
The target of series [2] is T1, Growth/differentiation factor 8 (Homo sapiens, UniProt O14793).
T1 sequence (O14793 whole entry): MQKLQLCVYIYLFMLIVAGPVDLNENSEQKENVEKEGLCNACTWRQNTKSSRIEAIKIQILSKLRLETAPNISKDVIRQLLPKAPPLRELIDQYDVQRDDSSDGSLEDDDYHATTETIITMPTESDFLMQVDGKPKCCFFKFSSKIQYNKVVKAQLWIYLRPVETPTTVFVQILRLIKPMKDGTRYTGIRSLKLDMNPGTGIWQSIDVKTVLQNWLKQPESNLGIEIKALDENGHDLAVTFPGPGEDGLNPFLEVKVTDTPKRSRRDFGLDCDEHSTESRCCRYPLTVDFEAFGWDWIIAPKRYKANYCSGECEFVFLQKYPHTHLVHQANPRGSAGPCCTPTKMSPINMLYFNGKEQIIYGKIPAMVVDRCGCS
The series can be described thus: Photo-oxygenation mediated inactivation of human recombinant Myostatin expressed in Escherichia coli cells photoirradiated for 30 mins using LED followed by incubation with luciferase reporter transfected HEK293 cells for 4 hrs by luciferase reporter gene assay. Put shortly:
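Myostatin (1 μM in 10 mM phosphate, pH 7.4, with or without peptide) diluted in serum-free DMEM to 0.6 nM, irradiated at 730 nm for 30 min, then added to HEK293 cells. Cells were transfected 24 h with SBE-luc2P reporter plus TK-Renilla control, then held 8 h in serum/phenol red-free DMEM. Exposure 4 h, PBS wash, dual-luciferase read-out. Triplicate, mean ± s.d. (n = 3), Tukey's test.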
Background: A reporter such as luciferase makes a cellular process visible.

The test system of series [3] is chymotrypsin (Bos taurus). The series can be described thus: Stability of the compound assessed as chymotrypsin (bovine pancreas)-mediated drug degradation by measuring cleavage at Tyr7-Ser8 residue at 100 uM measured for 3 hrs by MALDI-TOF-MS analysis.
In series [4] the test system is chymotrypsin (Bos taurus). Briefly: Stability of the compound assessed as chymotrypsin (bovine pancreas)-mediated drug degradation by measuring residual ratio at 100 uM measured after 1 hr by HPLC analysis.
Series [5] deals with Growth/differentiation factor 8 (Homo sapiens) (UniProt O14793). The series can be described thus: Photo-oxygenation of human recombinant Myostatin expressed in Escherichia coli cells assessed as oxygen adduct formation at 1 uM measured after photoirradiation for 30 mins using LED by MALDI-TOF-MS analysis. Put shortly: (§1)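 Myostatin stock (8 μM in 1 mM HCl) diluted to 1 μM in 10 mM phosphate, pH 7.4. Functionalized peptide (final 3 μM) or methylene blue (final 1 μM) added. Irradiated 30 min with 730 nm LED (14 mW) at room temperature. Then 50 mM DTT reduction (37 °C, 0.5 h), Lys-C digestion (1/20 w/w, 37 °C, 2.5 h), ZipTip desalting, MALDI-TOF MS of fragments.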

Series [6] addresses Amyloid-beta precursor protein (Homo sapiens) (UniProt P05067). Briefly: Photo-oxygenation of human Amyloid beta (1 to 42) assessed as oxygen adduct formation at 1 uM measured after photoirradiation for 30 mins using LED by MALDI-TOF-MS analysis. Put shortly:
(§2)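 Aβ1-42 formed in situ from isopeptide stock (250 μM in 0.1% TFA, ultracentrifuged), diluted to 20 μM in 10 mM phosphate, pH 7.4. Functionalized peptide (final 3 μM) or methylene blue (final 1 μM) added. Irradiated with 730 nm LED (14 mW, 3–5 cm) at room temperature. Reduced with 50 mM DTT (37 °C, 0.5 h), Lys-C digested (1/20 w/w, 37 °C, 2.5 h), desalted, analysed by MALDI-TOF MS.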

A short description of series [7]: Phototoxicity against human HEK293 cells assessed as cell viability at 3 uM photoirradiated for 30 mins using LED followed by incubation with compound for 24 hrs by WST-1 assay. The series is classed as toxicity, cell-based. The following applies: time 1470 min, read-out: Activity. Put shortly:
(§3)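 HEK293 cells grown in DMEM with 10% FBS and non-essential amino acids at 37 °C, 5% CO2, seeded 2.0×10^4 cells/well. After 48 h, medium switched to serum- and phenol red-free DMEM containing 3 μM peptide or methylene blue. Cells irradiated with LED (λmax 730 nm, 30 min), then incubated 24 h. Viability read by WST-1; Student's t-test.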

In series [8] the target is Growth/differentiation factor 8 (Homo sapiens) (UniProt O14793). Briefly: Photo-oxygenation of human recombinant Myostatin expressed in Escherichia coli cells assessed as oxygen adduct formation in myostatin peak fragment 79-90 at 3 uM measured after photoirradiation for 30 mins using LED by MALDI-TOF-MS analysis. The gist of the method:
as §1

For series [9] the target is unchanged. The series can be described thus: Photo-oxygenation of human recombinant Myostatin expressed in Escherichia coli cells assessed as oxygen adduct formation in myostatin peak fragment 40-54 at 3 uM measured after photoirradiation for 30 mins using LED by MALDI-TOF-MS analysis. The gist of the method: as §1
For series [10] the target is unchanged. Briefly: Photo-oxygenation of human recombinant Myostatin expressed in Escherichia coli cells assessed as oxygen adduct formation in myostatin peak fragment 55-78 at 3 uM measured after photoirradiation for 30 mins using LED by MALDI-TOF-MS analysis. Put shortly: as §1
Series [11] concerns HEK293. Briefly: Phototoxicity against human HEK293 cells assessed as reduction in cell viability at 3 uM photoirradiated for 30 mins using LED followed by incubation with compound for 24 hrs by WST-1 assay. The series is classed as toxicity, cell-based. The following applies: hek293, 24.5 h, time 1470 min. The gist of the method: as §3
On the technique in general: Formazan colour is commonly taken as a measure of viable cells.

The target in series [12] is Amyloid-beta precursor protein (Homo sapiens) (UniProt P05067). The series can be described thus: Photo-oxygenation of human Amyloid beta (1 to 42) assessed as oxygen adduct formation at 3 uM measured after photoirradiation for 30 mins using LED by MALDI-TOF-MS analysis. Put shortly: as §2
Chain of Amyloid-beta precursor protein (Homo sapiens) (P05067 whole entry): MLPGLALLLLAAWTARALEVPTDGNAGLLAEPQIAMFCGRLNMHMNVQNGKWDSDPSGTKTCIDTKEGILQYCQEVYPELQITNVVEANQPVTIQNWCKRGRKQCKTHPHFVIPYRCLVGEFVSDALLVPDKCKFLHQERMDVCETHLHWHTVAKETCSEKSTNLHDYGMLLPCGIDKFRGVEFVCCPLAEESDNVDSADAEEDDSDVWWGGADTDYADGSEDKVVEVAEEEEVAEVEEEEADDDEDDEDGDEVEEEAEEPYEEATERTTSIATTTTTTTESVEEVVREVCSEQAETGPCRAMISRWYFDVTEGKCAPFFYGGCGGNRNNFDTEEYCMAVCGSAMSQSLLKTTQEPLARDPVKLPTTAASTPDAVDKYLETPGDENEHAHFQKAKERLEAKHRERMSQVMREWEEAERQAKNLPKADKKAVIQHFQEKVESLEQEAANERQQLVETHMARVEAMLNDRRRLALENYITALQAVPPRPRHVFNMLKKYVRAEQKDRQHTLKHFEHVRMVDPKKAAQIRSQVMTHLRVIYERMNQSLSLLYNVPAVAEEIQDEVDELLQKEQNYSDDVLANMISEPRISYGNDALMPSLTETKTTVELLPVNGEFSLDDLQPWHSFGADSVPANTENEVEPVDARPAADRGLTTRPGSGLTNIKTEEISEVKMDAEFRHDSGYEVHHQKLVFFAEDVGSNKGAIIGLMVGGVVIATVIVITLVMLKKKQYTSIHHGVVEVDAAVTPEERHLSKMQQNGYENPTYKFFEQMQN
Series [13] has as its system HEK293. The series can be described thus: Cytotoxicity against human HEK293 cells assessed as reduction in cell viability at 3 uM incubated for 24 hrs by WST-1 assay. Conditions: hek293, 24 h. The series is classed as toxicity, cell-based.
For series [14], the target named is Growth/differentiation factor 8 (Homo sapiens) (UniProt O14793). The series can be described thus: Inactivation of human recombinant Myostatin expressed in Escherichia coli cells at 300 nM incubated with luciferase reporter transfected HEK293 cells for 4 hrs by luciferase reporter gene assay.

What is called IC50 is the point on the concentration scale where inhibition reaches its midpoint. Usually share remaining stands for the share of the starting amount still present when the sample was taken. For the compound `CC[C@H](C)[C@H](NC(=O)[C@H](C)NC(=O)[C@H](CCC(=O)O)NC(=O)[C@@H](NC(=O)[C@H](CCCNC(=N)N)NC(=O)[C@H](CO)NC(=O)[C@H](Cc1ccc(O)cc1)NC(=O)[C@H](CCCNC(=N)N)NC(=O)[C@@H](NC(=O)[C@H](CC(N)=O)NC(=O)[C@H](CCC(N)=O)NC(=O)[C@H](CCCNC(=N)N)NC(=O)CC(c1ccccc1)c1ccccc1)[C@@H](C)O)[C@@H](C)CC)C(=O)N[C@@H](CCCCN)C(=O)N[C@H](C(=O)N[C@@H](Cc1cn(CCN2CCCc3cc(/C=C/C4=C(Br)C(/C=C/c5cc6c7c(c5)CCCN7CCC6)=[O+][B-](F)(C(F)(F)F)O4)ccc32)nn1)C(=O)N[C@H](C(=O)N[C@@H](CC(C)C)C(=O)N[C@@H](CO)C(=O)N[C@@H](CCCCN)C(=O)N[C@@H](CC(C)C)C(=O)N[C@@H](CCCNC(=N)N)C(=O)N[C@@H](CC(C)C)C(=O)O)[C@@H](C)CC)[C@@H](C)CC` (stereo not given in full), the Stability entry (in [1]; in the series on trypsin (Sus scrofa); in series [3]) was “Unstable” in each case. The IC50 in series [2] came to 2.1 nM. The amount remaining at 1 h, 100 µM in [4] is 13%.
As to `CN(C)c1ccc2nc3ccc(=[N+](C)C)cc-3sc2c1` [METHYLENE BLUE ANHYDROUS], the result in series [5] and in series [6] was Active. Besides, the viability at 24.5 h, 3 µM in series [7] was 21%.
On to `CC[C@@H](C)[C@@H](NC(=O)[C@@H](CCCNC(=N)N)NC(=O)[C@@H](CCc1ccccc1)NC(=O)[C@H](NC(=O)[C@@H](CCCCN)NC(=O)[C@H](NC(=O)[C@@H](Cc1cn(CCN2CCCc3cc(/C=C/C4=C(Br)C(/C=C/c5cc6c7c(c5)CCCN7CCC6)=[O+][B-](F)(C(F)(F)F)O4)ccc32)nn1)NC(=O)[C@H](NC(=O)[C@@H](Cc1ccc2ccccc2c1)NC(=O)[C@@H](CCCNC(=N)N)NC(=O)[C@@H](CCCCN)NC(=O)[C@H](NC(=O)[C@@H](CCCNC(=N)N)NC(=O)[C@H](N)CC(C)C)C1CCCCC1)[C@H](C)CC)C1CCCCC1)[C@H](C)CC)C(=O)N[C@H](Cc1ccc(O)cc1)C(=O)N[C@H](CCc1ccccc1)C(N)=O` (stereo not given in full), for which the outcome in series [8] and in series [10] was Active. Further, the outcome in series [9] and in [12] was inactive. Besides, the Activity entry in the series on HEK293 [11] is reported as “Non-Toxic”.
Regarding `CC[C@@H](C)[C@@H](NC(=O)[C@@H](Cc1cn(CCN2CCCc3cc(/C=C/C4=C(Br)C(/C=C/c5cc6c7c(c5)CCCN7CCC6)=[O+][B-](F)(C(F)(F)F)O4)ccc32)nn1)NC(=O)[C@@H](CCc1ccccc1)NC(=O)[C@H](NC(=O)[C@@H](CCCCN)NC(=O)[C@H](NC(=O)[C@@H](CCCNC(=N)N)NC(=O)[C@H](NC(=O)[C@@H](Cc1ccc2ccccc2c1)NC(=O)[C@@H](CCCNC(=N)N)NC(=O)[C@@H](CCCCN)NC(=O)[C@H](NC(=O)[C@@H](CCCNC(=N)N)NC(=O)[C@H](N)CC(C)C)C1CCCCC1)[C@H](C)CC)C1CCCCC1)[C@H](C)CC)C(=O)N[C@H](Cc1ccc(O)cc1)C(=O)N[C@H](CCc1ccccc1)C(N)=O` (stereo not given in full), the result in [8] and in [10] was Active. Moreover, the outcome in [9] and in series [12] was inactive. The Activity entry in the series on HEK293 [11] is “Non-Toxic”.
Turning to `CN(C)c1ccc2nc3ccc(N(C)C)cc3[s+]c2c1.[Cl-]` [METHYLENE BLUE ANHYDROUS], the Activity entry with HEK293 [13] is on record as “Non-Toxic”.
Regarding `CC[C@@H](C)[C@@H](NC(=O)[C@@H](CCCNC(=N)N)NC(=O)[C@@H](CCc1ccccc1)NC(=O)[C@H](NC(=O)[C@@H](CCCCN)NC(=O)[C@H](NC(=O)[C@@H](CCCNC(=N)N)NC(=O)[C@H](NC(=O)[C@@H](Cc1ccc2ccccc2c1)NC(=O)[C@@H](CCCNC(=N)N)NC(=O)[C@@H](CCCCN)NC(=O)[C@H](NC(=O)[C@@H](CCCNC(=N)N)NC(=O)[C@H](N)CC(C)C)C1CCCCC1)[C@H](C)CC)C1CCCCC1)[C@H](C)CC)C(=O)N[C@H](Cc1ccc(O)cc1)C(=O)N[C@H](CCc1ccccc1)C(N)=O`, in series [14], the inhibition entry is “Active”.
`CC[C@@H](C)[C@@H](NC(=O)[C@@H](CCCNC(=N)N)NC(=O)[C@@H](CCc1ccccc1)NC(=O)[C@H](NC(=O)[C@@H](CCCCN)NC(=O)[C@H](NC(=O)[C@@H](CCCNC(=N)N)NC(=O)[C@H](NC(=O)[C@@H](Cc1ccc2ccccc2c1)NC(=O)[C@@H](CCCNC(=N)N)NC(=O)[C@@H](Cc1cn(CCN2CCCc3cc(/C=C/C4=C(Br)C(/C=C/c5cc6c7c(c5)CCCN7CCC6)=[O+][B-](F)(C(F)(F)F)O4)ccc32)nn1)NC(=O)[C@H](NC(=O)[C@@H](CCCNC(=N)N)NC(=O)[C@H](N)CC(C)C)C1CCCCC1)[C@H](C)CC)C1CCCCC1)[C@H](C)CC)C(=O)N[C@H](Cc1ccc(O)cc1)C(=O)N[C@H](CCc1ccccc1)C(N)=O` (stereo not given in full): the outcome in series [8] and in series [10] was Active. The outcome in [9] and in [12] was inactive. Further, the Activity result in the series on HEK293 [11] is recorded as “Non-Toxic”.
With `CC[C@@H](C)[C@@H](NC(=O)[C@@H](CCCNC(=N)N)NC(=O)[C@@H](CCc1ccccc1)NC(=O)[C@H](NC(=O)[C@@H](CCCCN)NC(=O)[C@H](NC(=O)[C@@H](CCCNC(=N)N)NC(=O)[C@H](NC(=O)[C@@H](Cc1ccc2ccccc2c1)NC(=O)[C@@H](CCCNC(=N)N)NC(=O)[C@@H](CCCCN)NC(=O)[C@H](NC(=O)[C@@H](CCCNC(=N)N)NC(=O)[C@H](N)CC(C)C)C1CCCCC1)[C@H](C)CC)C1CCCCC1)[C@H](C)CC)C(=O)N[C@H](Cc1ccc(O)cc1)C(=O)N[C@H](Cc1cn(CCN2CCCc3cc(/C=C/C4=C(Br)C(/C=C/c5cc6c7c(c5)CCCN7CCC6)=[O+][B-](F)(C(F)(F)F)O4)ccc32)nn1)C(N)=O` (stereo not given in full), the outcome in series [8] and in series [10] was Active. Further, the outcome in [9] and in series [12] was inactive. The Activity result in the series on HEK293 [11] is “Non-Toxic”.
